Measured values taken from ChEMBL document CHEMBL1125138, “1,3-Dialkyl-3-acyltriazenes, a novel class of antineoplastic alkylating agents” (J Med Chem, 1990).

Legend:
A498 = experiment: Evaluated for the inhibitory concentration required to cause growth inhibition of A498Rem- renal cell line using the MTT Cytotoxicity Assay; assay type: functional, cell-based; details: Homo sapiens
Procedure, shortened: (§1)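 MTT microculture tetrazolium growth assay on human cell lines and normal fibroblasts. Cells seeded at 1000 cells/well, with compound added 24 h after plating. Cultures then incubated a further 6 days at 37 °C before MTT read-out of growth versus untreated cells.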

A-427 = experiment: Evaluated for the inhibitory concentration required to cause growth inhibition of A427Mer- cell line of lung using the MTT Cytotoxicity Assay; assay type: functional, cell-based; details: Homo sapiens; procedure, shortened: as §1
A704 = experiment: Evaluated for the inhibitory concentration required to cause growth inhibition of A704Rem- renal cell line using the MTT Cytotoxicity Assay; assay type: functional, cell-based; details: Homo sapiens; procedure, shortened: as §1
A673 = experiment: Evaluated for the inhibitory concentration required to cause growth inhibition of A673Mer+ sarcoma cell line using the MTT Cytotoxicity Assay; assay type: functional, cell-based; details: Homo sapiens; procedure, shortened: as §1
A 172 = experiment: Evaluated for the inhibitory concentration required to cause growth inhibition of A172Mer- cell line of central nervous system (CNS) using the MTT Cytotoxicity Assay; assay type: functional, cell-based; details: Homo sapiens; procedure, shortened: as §1
CCD 19Lu = experiment: Evaluated for the inhibitory concentration required to cause growth inhibition of CCD-19Lu fibroblasts cell line using the MTT Cytotoxicity Assay; assay type: functional, cell-based; details: Homo sapiens; procedure, shortened: as §1
DOD-1 = experiment: Evaluated for the inhibitory concentration required to cause growth inhibition of DOD-1 breast cell line using the MTT Cytotoxicity Assay; assay type: functional, cell-based; details: Homo sapiens; procedure, shortened: as §1
NCI-H460 = experiment: Evaluated for the inhibitory concentration required to cause growth inhibition of H460 cell line of lung using the Microculture Tetrazolium (MTT) Cytotoxicity Assay; assay type: functional, cell-based; details: Homo sapiens; procedure, shortened: as §1
NCI-H358 = experiment: Evaluated for the inhibitory concentration required to cause growth inhibition of H358M cell line of lung using the Microculture Tetrazolium (MTT) Cytotoxicity Assay; assay type: functional, cell-based; details: Homo sapiens; procedure, shortened: as §1
NCI-H125 = experiment: Evaluated for the inhibitory concentration required to cause growth inhibition of H125 cell line of lung using the Microculture Tetrazolium (MTT) Cytotoxicity Assay; assay type: functional, cell-based; details: Homo sapiens; procedure, shortened: as §1
NCI-H322M = experiment: Evaluated for the inhibitory concentration required to cause growth inhibition of H322M cell line of lung using the Microculture Tetrazolium (MTT) Cytotoxicity Assay; assay type: functional, cell-based; details: Homo sapiens; procedure, shortened: as §1
NCI-H23 = experiment: Evaluated for the inhibitory concentration required to cause growth inhibition of H23 cell line of lung using the Microculture Tetrazolium (MTT) Cytotoxicity Assay; assay type: functional, cell-based; details: Homo sapiens; procedure, shortened: as §1
LOX IMVI = experiment: Evaluated for the inhibitory concentration required to cause growth inhibition of LOX melanoma cell line using the MTT Cytotoxicity Assay; assay type: functional, cell-based; details: Homo sapiens; procedure, shortened: as §1
L1210 [1] = experiment: Evaluated for the antineoplastic activity against L1210 leukemia tumor […] after administering intra peritoneally at a dose of 30 mg/kg; assay type: functional, Mus musculus
Procedure, shortened: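 Mice bearing L1210 leukemia dosed intraperitoneally once daily for 5 successive days (five injections). Activity reported as % T/C at each dose. Performed under the NCI Developmental Therapeutics Program.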

MCF7 = experiment: Evaluated for the inhibitory concentration required to cause growth inhibition of MCF-7 breast cell line using the MTT Cytotoxicity Assay; assay type: functional, cell-based; details: Homo sapiens; procedure, shortened: as §1
[2] = test system: MAR BEL fibroblasts cell line; experiment: Evaluated for the inhibitory concentration required to cause growth inhibition of MAR BEL fibroblasts cell line using the MTT Cytotoxicity Assay; assay type: functional, cell-based; details: Homo sapiens; procedure, shortened: as §1
[3] = Evaluated for the antineoplastic activity against M5 sarcoma tumor xenograft in nude mice after administering Intra peritoneally at 4-day interval at a dose of 15 mg/kg; assay type: functional, Mus musculus
Procedure, shortened: (§2)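 M5 sarcoma-bearing mice given four intraperitoneal injections at 4-day intervals. Activity reported as % T/C per dose. Performed under the NCI Developmental Therapeutics Program.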

[4] = Evaluated for the antineoplastic activity against M5 sarcoma tumor xenograft in nude mice after administering Intra peritoneally at 4-day interval at a dose of 60 mg/kg; assay type: functional, Mus musculus; procedure, shortened: as §2
[5] = Evaluated for the antineoplastic activity against M5 sarcoma tumor xenograft in nude mice after administering Intra peritoneally at 4-day interval at a dose of 7.5 mg/kg; assay type: functional, Mus musculus; procedure, shortened: as §2
[6] = Evaluated for the antineoplastic activity against M5 sarcoma tumor xenograft in nude mice after administering Intra peritoneally at 4-day interval at a dose of 30 mg/kg; assay type: functional, Mus musculus; procedure, shortened: as §2
L1210 [7] = experiment: Evaluated for the antineoplastic activity against L1210 leukemia tumor […] after administering intra peritoneally at a dose of 15 mg/kg; assay type: functional, Mus musculus
NCI/ADR-RES = experiment: Evaluated for the inhibitory concentration required to cause growth inhibition of MCF-7ADR breast cell line using the MTT Cytotoxicity Assay; assay type: functional, cell-based; details: Homo sapiens; procedure, shortened: as §1
Malme-3M = experiment: Evaluated for the inhibitory concentration required to cause growth inhibition of MALME-3M melanoma cell line using the MTT Cytotoxicity Assay; assay type: functional, cell-based; details: Homo sapiens; procedure, shortened: as §1
OVCAR-4 = experiment: Evaluated for the inhibitory concentration required to cause growth inhibition of OVCAR-4 ovarian cell line using the MTT Cytotoxicity Assay; assay type: functional, cell-based; details: Homo sapiens; procedure, shortened: as §1
OVCAR-3 = experiment: Evaluated for the inhibitory concentration required to cause growth inhibition of OVCAR-3 ovarian cell line using the MTT Cytotoxicity Assay; assay type: functional, cell-based; details: Homo sapiens; procedure, shortened: as §1
HOS-TE85 = experiment: Evaluated for the inhibitory concentration required to cause growth inhibition of TE85Mer+ sarcoma cell line using the MTT Cytotoxicity Assay; assay type: functional, cell-based; details: Homo sapiens; procedure, shortened: as §1
TE-671 = experiment: Evaluated for the inhibitory concentration required to cause growth inhibition of TE-671 cell line of central nervous system (CNS)using the MTT Cytotoxicity Assay; assay type: functional, cell-based; details: Homo sapiens; procedure, shortened: as §1
WiDr = experiment: Evaluated for the inhibitory concentration required to cause growth inhibition of WiDR colon cell line using the MTT Cytotoxicity Assay; assay type: functional, cell-based; details: Homo sapiens
Procedure, shortened: (§3)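 MTT cell-growth assay in human cell lines: cells harvested and seeded at 1000 cells/well in 96-well plates. Compound added after 24 h, then cultures incubated a further 6 days at 37 °C. Growth measured with and without agent.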

U-251 = experiment: Evaluated for the inhibitory concentration required to cause growth inhibition of U251 cell line of central nervous system (CNS) using the MTT Cytotoxicity Assay; assay type: functional, cell-based; details: Homo sapiens; procedure, shortened: as §3
[8] = Evaluated for the antineoplastic activity against amelanotic melanoma tumor xenograft in nude mice after injecting intraperitoneally at a dose of 120 mg/kg; assay type: functional, Mus musculus; details: route intraperitoneal
[9] = Evaluated for the antineoplastic activity against amelanotic melanoma tumor xenograft in nude mice after injecting intraperitoneally at a dose of 30 mg/kg; assay type: functional, Mus musculus; details: route intraperitoneal
[10] = Evaluated for the antineoplastic activity against amelanotic melanoma tumor xenograft in nude mice after injecting intraperitoneally at a dose of 60 mg/kg; assay type: functional, Mus musculus; details: route intraperitoneal
RPMI-7951 = experiment: Evaluated for the inhibitory concentration required to cause growth inhibition of RPMI7951 melanoma cell line using the MTT Cytotoxicity Assay; assay type: functional, cell-based; details: Homo sapiens; procedure, shortened: as §1
SK-MEL-5 = experiment: Evaluated for the inhibitory concentration required to cause growth inhibition of SK-MEL-5 melanoma cell line using the MTT Cytotoxicity Assay; assay type: functional, cell-based; details: Homo sapiens; procedure, shortened: as §1
A549 = experiment: Evaluated for the inhibitory concentration required to cause growth inhibition of A549Rem- cell line of lung using the MTT Cytotoxicity Assay; assay type: functional, cell-based; details: Homo sapiens; procedure, shortened: as §1
NCI-H522 (Homo sapiens) = experiment: Evaluated for the inhibitory concentration required to cause growth inhibition of H522 cell line of lung using the Microculture Tetrazolium (MTT) Cytotoxicity Assay
P388 [11] = experiment: Evaluated in vivo for antineoplastic activity against P388 murine leukemia tumor […] after administering intra peritoneal injection at a dose of 13.12 mg/kg; assay type: functional, Mus musculus
Procedure, shortened: (§4)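 P388 leukemia-bearing mice, run through the NCI Developmental Therapeutics Program. Compound given ip once daily on 5 consecutive days. Activity read out as % T/C.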

P388 [12] = experiment: Evaluated in vivo for antineoplastic activity against P388 murine leukemia tumor […] after administering intra peritoneal injection at a dose of 26.25 mg/kg; assay type: functional, Mus musculus; procedure, shortened: as §4
P388 [13] = experiment: Evaluated in vivo for antineoplastic activity against P388 murine leukemia tumor […] after administering intra peritoneal injection at a dose of 52.5 mg/kg; assay type: functional, Mus musculus; procedure, shortened: as §4

SMILES: CCOC(=O)N(C)/N=N\C
- IC50 (A498): 35 µM
- IC50 (A-427): 7 µM
- IC50 (A704): 55 µM
- IC50 (A673): 75 µM
- IC50 (A 172): 20 µM
- IC50 (CCD 19Lu): 62 µM
- IC50 (DOD-1): 44 µM
- IC50 (NCI-H460): 65 µM
- IC50 (NCI-H358): 80 µM
- IC50 (NCI-H125): 44 µM
- IC50 (NCI-H322M): 42 µM
- IC50 (NCI-H23): 20 µM
- IC50 (LOX IMVI): 22 µM
- T/C (L1210 [1]): 142%
- IC50 (MCF7): 27 µM
- IC50 [2]: 75 µM
- T/C [3]: 140%
- T/C [4]: 168%
- T/C [5]: 131%
- T/C [6]: 158%
- T/C (L1210 [7]): 133%
- IC50 (NCI/ADR-RES): 34 µM
- IC50 (Malme-3M): 22 µM
- IC50 (OVCAR-4): 40 µM
- IC50 (OVCAR-3): 60 µM
- IC50 (HOS-TE85): 37 µM
- IC50 (TE-671): 48 µM
- IC50 (WiDr): 45 µM
- IC50 (U-251): 28 µM
- T/C [8]: 191%
- T/C [9]: 132%
- T/C [10]: 147%
- IC50 (RPMI-7951): 35 µM
- IC50 (SK-MEL-5): 20 µM
- IC50 (A549): 45 µM
- IC50 (NCI-H522 (Homo sapiens)): 18 µM

SMILES: CC(=O)N(C)/N=N\CCCl
- IC50 (A498): 18 µM
- IC50 (A-427): 12 µM
- IC50 (A704): 26 µM
- IC50 (A673): 35 µM
- IC50 (A 172): 20 µM
- IC50 (CCD 19Lu): 60 µM
- IC50 (DOD-1): 26 µM
- IC50 (NCI-H460): 60 µM
- IC50 (NCI-H358): 60 µM
- IC50 (NCI-H125): 42 µM
- IC50 (NCI-H322M): 32 µM
- IC50 (NCI-H23): 20 µM
- IC50 (LOX IMVI): 8 µM
- IC50 (MCF7): 15 µM
- IC50 [2]: 44 µM
- IC50 (NCI/ADR-RES): 24 µM
- IC50 (Malme-3M): 25 µM
- IC50 (OVCAR-4): 18 µM
- IC50 (OVCAR-3): 25 µM
- T/C (P388 [11]): 157%
- T/C (P388 [12]): 217%
- T/C (P388 [13]): 257%
- IC50 (HOS-TE85): 18 µM
- IC50 (TE-671): 50 µM
- IC50 (WiDr): 15 µM
- IC50 (U-251): 18 µM
- IC50 (RPMI-7951): 17 µM
- IC50 (SK-MEL-5): 15 µM
- IC50 (A549): 26 µM
- IC50 (NCI-H522 (Homo sapiens)): 18 µM

SMILES: O=NN(CCCl)C(=O)NCCCl [CARMUSTINE]
- IC50 (A498): 110 µM
- IC50 (A-427): 8 µM
- IC50 (A704): 125 µM
- IC50 (A 172): 18 µM
- IC50 (CCD 19Lu): 300 µM
- IC50 (DOD-1): 37 µM
- IC50 (NCI-H460): 80 µM
- IC50 (NCI-H358): 98 µM
- IC50 (NCI-H125): 9 µM
- IC50 (NCI-H322M): 60 µM
- IC50 (NCI-H23): 5 µM
- IC50 (LOX IMVI): 7 µM
- IC50 (MCF7): 4.5 µM
- IC50 (NCI/ADR-RES): 20 µM
- IC50 (Malme-3M): 20 µM
- IC50 (OVCAR-4): 18 µM
- IC50 (OVCAR-3): 15 µM
- IC50 (TE-671): 25 µM
- IC50 (U-251): 15 µM
- IC50 (SK-MEL-5): 27 µM
- IC50 (A549): 90 µM
- IC50 (NCI-H522 (Homo sapiens)): 20 µM
